Broadly, the AUC(0-inf) is the area under the concentration-time curve extrapolated to infinity. By Cmax is commonly meant the peak of the concentration-time curve. For orientation: CL/F means clearance divided by bioavailability, as obtained after extravascular dosing. The term Vd/F denotes the volume of distribution divided by bioavailability. By half-life is commonly meant the time needed for the level to fall by half in the phase considered. As usually defined, the AUC(0-t) is exposure summed from dosing to a finite time, without extrapolation to infinity. By AUC is commonly meant the area under the concentration-time curve, a measure of exposure. A word on the clearance: it is a measure of how efficiently the substance is removed, as volume per time.

Bounds are passed on as bounds.

The nature of data set [1]: AUC(0 to infinity) in Sprague-Dawley rat at 1 mg/kg, po administered via gavage measured under fasted conditions by LC-MS/MS analysis. The class given is ADME, organism-based. The arrangement: time infinity, dose 1 mg/kg, route oral. The following applies: plasma. The method, boiled down:
(§1)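 Fasted male Sprague-Dawley rats (280–330 g) received 0.1, 1, 10 or 30 mg/kg by oral gavage in 50 mM HEPES buffered saline, pH 7.4. Blood drawn at 0.25–24 h into heparin/NEM tubes; plasma analyzed by LC-MS/MS. Cmax taken as observed. AUC by linear trapezoidal rule with extrapolation by λz. Cl/F and Vd/F reported. Mean ± S.D., n = 4–9.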

A short description of data set [2]: Cmax in Sprague-Dawley rat at 10 mg/kg, po administered via gavage measured under fed conditions by LC-MS/MS analysis. Type of data set: ADME, organism-based. The arrangement: dose 10 mg/kg, route oral. Conditions: in vivo. The method, boiled down: (§2)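 Nonfasted male Sprague-Dawley rats given a single 10 mg/kg oral dose in 50 mM HEPES buffered saline, pH 7.4. Plasma collected 0.25–24 h into heparin/NEM tubes and assayed by LC-MS/MS. Noncompartmental parameters derived, including Cl/F and Vd/F. Mean ± S.D., n = 6–9.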

The subject of a further data set is Rattus norvegicus. The experiment in a line: Apparent oral clearance in Sprague-Dawley rat at 0.1 mg/kg, po administered via gavage measured under fasted conditions by LC-MS/MS analysis. The arrangement: dose 0.1 mg/kg, route oral. The class given is ADME, organism-based. Conditions: in vivo. The procedure, abridged:
as §1

Data set [3] in a line: AUC(0 to infinity) in Sprague-Dawley rat at 1 mg/kg, iv administered as bolus injection measured under fasted conditions by LC-MS/MS analysis. Conditions: plasma. The arrangement: time infinity, dose 1 mg/kg, route intravenous. Type of data set: ADME, organism-based. The procedure, abridged: (§3)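 Male Sprague-Dawley rats (280–330 g), jugular vein cannulated, fasted overnight until 4 h post-dose. Single tail-vein bolus of 0.1, 1, 10 or 30 mg/kg in 50 mM HEPES buffered saline, pH 7.4. Blood drawn 0–24 h into heparin tubes containing NEM. Plasma quantified by LC-MS/MS after NEM derivatization. Noncompartmental analysis: AUClast by linear trapezoidal rule, Cl = dose/AUC0-∞. Mean ± S.D., n = 4–9.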

The nature of data set [4]: Cmax in Sprague-Dawley rat liver at 10 mg/kg/day, po administered for 5 days measured per gm of tissue by LC-MS/MS analysis. Also noted: dose 10 mg/kg/day, route oral. Type of data set: ADME, organism-based. The procedure, abridged: (§4)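 Male Sprague-Dawley rats were dosed orally with 10 mg/kg/day, either once or daily for 5 days; n = 4 per group. Blood was taken by cardiac puncture and liver, kidney, brain and sciatic nerve were collected at 0–8 h post-dose. Tissues were homogenized in PBS containing NEM at equal volume per gram. NEM-derivatized analyte was extracted with methanol and quantified by LC-MS/MS (1–5000 ng/ml). Cmax is the observed value.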

The nature of data set [5]: Phase 2 metabolic stability in dog liver microsomes assessed as compound remaining at 10 uM measured for 1 hr by LC-MS/MS analysis in absence of cofactors. The class given is ADME, Canis lupus familiaris. The following applies: read-out: Stability. The method, boiled down:
(§5)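 Cofactor-free controls were run for each microsomal incubation: 0.5 mg/ml liver microsomes with 10 µM compound, omitting cofactors, so that cofactor-independent degradation could be measured. Samples were taken up to 1 h, quenched with acetonitrile containing internal standard, and the percent remaining was determined by LC-MS/MS.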
A general note: Microsomes from liver hold many membrane-bound enzymes, among them those of drug oxidation.

A short description of data set [6]: Metabolic stability in Sprague-Dawley rat plasma assessed as compound remaining at 5 uM after 1 hr by LC-MS/MS analysis. Type of data set: ADME, cell-free. The following applies: read-out: Stability. The method, boiled down:
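Compound at 5 and 10 µM was incubated at 37°C in Sprague-Dawley rat or cynomolgus monkey plasma. Aliquots taken at 0, 30 and 60 min were quenched with acetonitrile and analyzed by LC-MS/MS. Percent remaining = analyte/internal-standard area ratio at time t divided by that at time 0.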

The nature of data set [7]: Cmax in Sprague-Dawley rat plasma at 10 mg/kg, po administered as single dose by LC-MS/MS analysis. Type of data set: ADME, organism-based. The arrangement: dose 10 mg/kg, route oral. The method, boiled down:
as §4

Data set [8] in a line: Apparent volume of distribution in cynomolgus monkey at 5 mg/kg, po by LC-MS/MS analysis. The class given is ADME, organism-based, Macaca fascicularis. Also noted: dose 5 mg/kg, route oral. Conditions: in vivo. The procedure, abridged: (§6)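 Cynomolgus monkeys (n = 3) dosed orally at a nominal 5 mg/kg in TCEP-treated 50 mM HEPES solution. Blood taken via iliac or femoral arterial cannula up to 9 days into heparin/NEM tubes. Plasma analyzed by LC-MS/MS. Cl/F and Vd/F derived noncompartmentally.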

Data set [9] in a line: Half life in Sprague-Dawley rat at 1 mg/kg, po administered via gavage measured under fasted conditions by LC-MS/MS analysis. The arrangement: dose 1 mg/kg, route oral. Type of data set: ADME, organism-based. The following applies: in vivo.
Data set [10] can be described thus: Apparent volume of distribution in Sprague-Dawley rat at 1 mg/kg, po administered via gavage measured under fasted conditions by LC-MS/MS analysis. Type of data set: ADME, organism-based. The arrangement: dose 1 mg/kg, route oral. Conditions: in vivo. The procedure, abridged:
as §1

Data set [11] is described as follows: AUC(0 to infinity) in Sprague-Dawley rat at 0.1 mg/kg, iv administered as bolus injection measured under fasted conditions by LC-MS/MS analysis. Also noted: time infinity, dose 0.1 mg/kg, route intravenous. The class given is ADME, organism-based. The following applies: plasma. The procedure, abridged: as §3
The nature of data set [12]: AUC(0 to last) in Sprague-Dawley rat at 10 mg/kg, po administered via gavage measured under fed conditions by LC-MS/MS analysis. Type of data set: ADME, organism-based. The arrangement: time 0 - last, dose 10 mg/kg, route oral. Conditions: plasma. The procedure, abridged:
as §2

The test system of data set [13] is Cynomolgus monkey. Description: Apparent oral clearance in cynomolgus monkey at 5 mg/kg, po by LC-MS/MS analysis. The class given is ADME, organism-based, Macaca fascicularis. The arrangement: dose 5 mg/kg, route oral. The following applies: in vivo. The method, boiled down:
as §6

A short description of data set [14]: AUC(0 to infinity) in Sprague-Dawley rat at 30 mg/kg, po administered via gavage measured under fasted conditions by LC-MS/MS analysis. The following applies: plasma. Type of data set: ADME, organism-based. The arrangement: time infinity, dose 30 mg/kg, route oral. The method, boiled down:
as §1

Data set [15] can be described thus: Cmax in cynomolgus monkey at 5 mg/kg, iv administered as bolus injection by LC-MS/MS analysis. The class given is ADME, organism-based, Macaca fascicularis. The arrangement: dose 5 mg/kg, route intravenous. The following applies: in vivo. The procedure, abridged:
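Cynomolgus monkeys (n = 3) received a nominal 5 mg/kg dose in 50 mM HEPES, TCEP-treated to prevent disulfide formation. Dosing was either an IV bolus via cephalic or saphenous vein or oral. Arterial cannula blood was collected into NEM-containing heparinized tubes for up to 9 days and analyzed by LC-MS/MS. Noncompartmental analysis gave t1/2 = 0.693/λz and F% = dose-normalized mean AUCinf p.o./i.v. ×100.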

Data set [16] has as its system Cynomolgus monkey. The experiment in a line: AUC(0 to infinity) in cynomolgus monkey at 5 mg/kg, iv administered as bolus injection by LC-MS/MS analysis. Type of data set: ADME, organism-based, Macaca fascicularis, Plasma. The arrangement: time infinity, dose 5 mg/kg, route intravenous. The following applies: in vivo. The method, boiled down:
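Cynomolgus monkeys (n = 3) given a 5 mg/kg intravenous bolus via cephalic or saphenous vein. Dosing solution in 50 mM HEPES, TCEP-treated. Arterial cannula blood collected up to 9 days into heparin/NEM tubes. Plasma assayed by LC-MS/MS. Noncompartmental analysis.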

Data set [17] is described as follows: Cmax in Sprague-Dawley rat plasma at 10 mg/kg/day, po administered for 5 days by LC-MS/MS analysis. Type of data set: ADME, organism-based. The arrangement: dose 10 mg/kg/day, route oral. The method, boiled down: as §4
Data set [18] can be described thus: Clearance in Sprague-Dawley rat at 10 mg/kg, iv by LC-MS/MS analysis. The following applies: in vivo. Also noted: dose 10 mg/kg, route intravenous. Type of data set: ADME, organism-based. The procedure, abridged:
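Male Sprague-Dawley rats dosed intravenously at 10 mg/kg (n = 6). Blood sampling extended to 7 days into heparin tubes containing NEM. Plasma assayed for parent and homodisulfide by LC-MS/MS, calibration range 1–5000 ng/ml. Noncompartmental analysis, t1/2 = 0.693/λz. Mean ± S.D.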

Data set [19] is described as follows: Phase 1 metabolic stability in mouse liver microsomes assessed as compound remaining at 10 uM measured for 1 hr by LC-MS/MS analysis in absence of cofactors. Type of data set: ADME. The following applies: read-out: Stability. The procedure, abridged: as §5
Data set [20] is described as follows: Phase 1 metabolic stability in dog liver microsomes assessed as compound remaining at 10 uM measured for 1 hr by LC-MS/MS analysis in absence of cofactors. The class given is ADME, Canis lupus familiaris. Conditions: read-out: Stability. The procedure, abridged:
as §5

For `O=C(O)c1cccc(-c2cccc(CCS)c2C(=O)O)c1`, the area under the curve AUC(0-inf) in data set [1] turned out to be 3210 ng·h/mL; in [3] it was 13000 ng·h/mL; in data set [11], 1970 ng·h/mL; in [14], 76600 ng·h/mL. In addition, the Cmax in [2] came out at 16200 ng/mL; in [4] it was 457 ng/g; in data set [7], 4920 ng/mL; in [15] it was 68000 ng/mL; in data set [17], 6080 ng/mL. Also, the values for the CL/F with Rattus norvegicus and in the data set on Cynomolgus monkey [13] were 8.5 mL/min/kg and 0.95 mL/min/kg, respectively. The remaining at 1 h, 10 µM in [5], in data set [19] and in data set [20] was over 90% in each case. For the same molecule, the remaining at 1 h, 5 µM in data set [6] was found to be 55%. Besides, the Vd/F was 0.79 L/kg in [8] and 1.65 L/kg in [10]. In data set [9], this molecule had a half-life of 3.72 h. The AUC(0-t) in data set [12] came out at 32200 ng·h/mL. Further, the AUC with Cynomolgus monkey [16] was 63622.1 ng·h/mL. Also, in data set [18], the clearance was 2 mL/min/kg.

The record behind these values is ChEMBL document CHEMBL3526151, “Reversible disulfide formation of the glutamate carboxypeptidase II inhibitor E2072 results in prolonged systemic exposures in vivo” (Drug Metab Dispos, 2012).
